The nature of assay [1]: inhibitors of TNFa-induced NFkB p65 translocation, primary screen, imaging, HUVEC, MLSMR starter and 10KST1 sets (AID 438;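 active = inhibition above 20% together with a positive visual image hit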;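 note: compound added about 3h40 before a 20 min TNFalpha stimulation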;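 for inhibition: signal is the nuclear over cytoplasmic p65 intensity ratio per well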). The conditions noted are these: HUVEC TNFa-induced p65 nuclear translocation; cell count: measured here: nuclei count (cytotoxicity indicator), at 2.08 µM; inhibition: at 2 µM, stronger effect = higher value, 0% TNFa-plus-vehicle, 100% no-TNFa wells.
Assay [2] in a line: inhibitors of mutant huntingtin aggregation, primary screen, imaging, exon1htt(103Q)mCFP cells, high-content imaging (AID 483;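 active = visual image review flags a hit and inhibition of aggregation exceeds 20%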;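 note: compound exposure lasted 3 days before fixation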;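 for nuclei count: percent of the per-plate median nuclei count of sample wells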). The conditions noted are these: exon1htt(103Q)mCFP cell line, aggregate imaging, at 2 µM; inhibition of aggregation: stronger effect = higher value; nuclei count: measured here: cell count, toxicity.
Assay [3] can be described thus: inhibitors of E-selectin induction by TNFa, primary screen, imaging, HUVEC, immunofluorescence, MLSMR starter and 10KST1 sets (AID 487;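 active = visually confirmed hit in the image check and inhibition above 20%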;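 for inhibition: signal is fraction of cell area covered by stained E-selectin grains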;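 for nuclei count: 100% = median nuclei count of all wells on the same plate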). Particulars: HUVEC TNFalpha-induced E-selectin immunofluorescence imaging, at 2 µM; inhibition: stronger effect = higher value; nuclei count: measured here: cell number, toxicity.
The target in assay [4] is Voltage-gated potassium channel subunit beta-2 (Rattus norvegicus) (UniProt P62483). The experiment in a line: KvBeta enzyme negative modulators, primary screen, biochemical, NADPH fluorescence (AID 622;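 active = fluorescence slope higher than the sample average by over 3 SD, cut at about -0.22 in these data, passing the limit was not always enough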;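 note: slope of raw intensity against log time taken from 70 to 1610 s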). Particulars: recombinant KvBeta, 4-cyanobenzaldehyde reduction, at 10 µM, stronger effect = higher value.
Voltage-gated potassium channel subunit beta-2 (Rattus norvegicus), sequence (P62483 whole entry, looked up): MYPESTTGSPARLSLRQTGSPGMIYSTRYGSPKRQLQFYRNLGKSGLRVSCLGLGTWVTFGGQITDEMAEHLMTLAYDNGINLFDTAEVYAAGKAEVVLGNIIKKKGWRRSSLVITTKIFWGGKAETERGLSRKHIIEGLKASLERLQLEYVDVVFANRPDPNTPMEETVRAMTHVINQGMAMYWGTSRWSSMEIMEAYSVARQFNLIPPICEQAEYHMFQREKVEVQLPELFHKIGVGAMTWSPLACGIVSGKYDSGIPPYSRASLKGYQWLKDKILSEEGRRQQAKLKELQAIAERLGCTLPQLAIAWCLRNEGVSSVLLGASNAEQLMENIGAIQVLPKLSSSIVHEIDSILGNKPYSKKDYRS
For assay [5] the target is unchanged. The experiment in a line: KvBeta positive modulators, primary screen, biochemical, NADPH fluorescence (AID 623;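 active = NADPH fluorescence slope more negative than the mean of all samples by about 3 SD, 99.7% confidence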;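 note: fluorescence intensity change per second fitted from 20 to 320 s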). Particulars: Recombinant KvBeta, NADPH fluorescence decrease slope, 10 min; at 10 µM; stronger effect = lower value.
The target in assay [6] is Alpha-2C adrenergic receptor (Homo sapiens) (UniProt P18825). The experiment in a line: modulators of alpha2C/GIRK thallium flux, primary screen, cell-based, HEK293 alpha2C/GIRK1/2 (AID 624).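 Note: slope of fluorescence ratio to pre-addition baseline per second over 15 to 24 s.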 Particulars: thallium flux BTC fluorescence, at 10 µM, actives lie on both sides.
Alpha-2C adrenergic receptor (Homo sapiens), sequence (P18825 whole entry, looked up): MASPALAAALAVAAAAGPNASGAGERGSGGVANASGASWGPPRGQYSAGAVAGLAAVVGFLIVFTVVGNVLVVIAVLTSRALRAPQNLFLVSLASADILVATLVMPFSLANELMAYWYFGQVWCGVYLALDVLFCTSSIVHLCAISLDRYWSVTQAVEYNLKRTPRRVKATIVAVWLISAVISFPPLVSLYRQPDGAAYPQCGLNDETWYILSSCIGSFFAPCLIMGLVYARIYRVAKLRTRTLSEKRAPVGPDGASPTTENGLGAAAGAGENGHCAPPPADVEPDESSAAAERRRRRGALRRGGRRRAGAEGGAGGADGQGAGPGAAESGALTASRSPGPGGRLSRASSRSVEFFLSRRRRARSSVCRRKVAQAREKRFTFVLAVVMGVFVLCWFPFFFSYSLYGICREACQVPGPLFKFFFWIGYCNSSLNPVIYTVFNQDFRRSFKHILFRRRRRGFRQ
Assay [7] in a line: inhibitors of larval lipid processing in zebrafish, primary screen, whole organism, PED6 fluorescence, gall bladder and intestine (AID 686;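 active = a full or partial loss of lipid-probe fluorescence in the fish gall bladder, intestine or both, judged by eye; inactive = no fluorescence loss, or compound toxic to the fish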;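 note: larvae 5 to 7 days old with five fish per well; signal comes from phospholipase A2 cleavage of quenched PED6 carried via bile; overnight exposure to compound and PED6 before scoring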). Particulars: Zebrafish larvae PED6 lipid processing, fluorescence scoring; screened at 20 µM (by protocol). In outline:
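System: live zebrafish larvae aged 5-7 days, whole organism; measure: graded gall bladder and intestinal fluorescence inhibition per well; incubation: overnight exposure; reagent: ingested quenched lipid PED6 at 100 nM; signal: By-eye fluorescence microscopy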

Assay [8] can be described thus: inhibitors of Sendai virus-induced IRF3 signaling, primary screen, TLR/RLR signaling modifier project, cell-based, Sendai virus stimulus, luciferase, 10K MLSCN set (AID 602276;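 active = inhibition at or above 50% at 10 µM; inactive = inhibition below 50%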;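 note: firefly luciferase from ISG56 promoter only with Renilla not read in this screen; 0% = Sendai virus plus DMSO and 100% = medium plus DMSO without virus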). Particulars: HEK293 RL24 IRF3 luciferase reporter, at 10 µM, stronger effect = higher value. On the technique in general: Reporter assays use an easily measured gene product as a stand-in for the process of interest.

Assay [9] is described as follows: inhibitors of poly I:C-induced TLR3 signaling, primary screen, cell-based, poly I:C stimulus, luciferase, 10K MLSCN set (AID 602277;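 active = inhibition of the reporter signal at or above 50%; inactive = inhibition below 50%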). Particulars: HEK293-TLR3 RL24 IRF3 luciferase reporter, at 10 µM, stronger effect = higher value.

SMILES strings stand for the structures. The source made the active and inactive calls.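 Rule for the calls, unless noted: active = fluorescence slope after compound addition differing from the mean of all screened samples at 99.7% confidence, in either direction; inactive = the rest.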

Turning to `O=C(O)c1ccc(C2SCC(=O)N2Cc2ccccc2)cc1` (stereo not drawn), in assay [1], the cell count was 323. Also, the inhibition in assay [1] is -0.4% (inactive); in assay [3], 7.3% (inactive); in assay [8], -6.17% (inactive); in [9], 0.315% (inactive). Further, the inhibition of aggregation in assay [2] was 15.9% (inactive). For the same molecule, the nuclei count in assay [2] amounted to 57.9%; in assay [3], 101%. In addition, the fluorescence slope in assay [4] was -0.382 (inactive). Further, the NADPH fluorescence slope in [5] is 1.2e-05 (inactive). The slope in assay [6] was 0.00611 (inactive). Besides, the outcome in assay [7] was inactive.

As to `COc1ccccc1C(=O)NCC(c1cccnc1)N(C)C` (stereo not drawn), the cell count in assay [1] worked out at 776. Further, the inhibition was -2.2% (inactive) in [1], 1.4% (inactive) in assay [3], 10.3% (inactive) in assay [8] and 4.98% (inactive) in [9]. In addition, in [2], the inhibition of aggregation is -39.1% (inactive). Further, the nuclei count in [2] was found to be 112%; in assay [3], 122%. In addition, the fluorescence slope in assay [4] was -0.422 (inactive). In assay [5], the NADPH fluorescence slope was -5.3e-05 (inactive). Besides, in assay [6], the slope is 0.00557 (inactive). In assay [7], the result was inactive.

In the case of `COc1ccc(CNc2oc(-c3cccc4ccccc34)nc2C#N)cc1`, in assay [1], the cell count was determined as 570. Moreover, the inhibition is -3.4% (inactive) in assay [1], 56.8% (inactive) in assay [3], 4.97% (inactive) in assay [8] and 7.07% (inactive) in [9]. The inhibition of aggregation in [2] was 8.1% (inactive). The values for the nuclei count in assay [2] and in [3] were 86.3% and 86.1%, respectively. In assay [4], the fluorescence slope is -0.183 (inactive). Moreover, the NADPH fluorescence slope in [5] is 6.8e-06 (inactive). Moreover, the slope in assay [6] was 0.00641 (inactive). Further, in assay [7], the outcome was inactive.

For `CCc1nnc(NC(=O)CSc2nnc3ncccn23)s1`, in assay [1], the cell count turned out to be 341. Moreover, the inhibition in assay [1] was -5.8% (inactive); in assay [3] it was -34.8% (inactive); in [8] it was 18.7% (inactive); in assay [9], 25.6% (inactive). The inhibition of aggregation in assay [2] is -25.9% (inactive). The nuclei count in assay [2] amounted to 132%; in assay [3] it was 102%. The fluorescence slope in [4] was -0.437 (inactive). Moreover, the NADPH fluorescence slope in assay [5] was -9.3e-05 (inactive). For the same molecule, the slope in assay [6] was 0.00648 (inactive). Also, in [7], the call was inactive.

With `Cc1ccc2c(C(=O)CN3CCSCC3)c(C)[nH]c2c1`, the cell count in assay [1] was 634. Also, the inhibition is 4.8% (inactive) in assay [1], 2.2% (inactive) in [3], -12.6% (inactive) in assay [8] and -12.9% (inactive) in assay [9]. Also, in assay [2], the inhibition of aggregation was -7.9% (inactive). In addition, the values for the nuclei count in assay [2] and in [3] were 106% and 104%, respectively. In assay [4], the fluorescence slope is -0.386 (inactive). Moreover, in [5], the NADPH fluorescence slope is -8.2e-05 (inactive). For the same molecule, the slope in assay [6] is 0.00551 (inactive). In [7], the call was inactive.

In the case of `O=C(CN1CCC(n2nnc3ccccc32)CC1)Nc1ccc2c(c1)CCC2`, the cell count in [1] came out at 643. The inhibition is -9.3% (inactive) in [1], -27% (inactive) in assay [3], 16% (inactive) in assay [8] and 19% (inactive) in [9]. The inhibition of aggregation in [2] is 4.8% (inactive). Moreover, the nuclei count in assay [2] worked out at 96.4%; in assay [3] it was 107%. Further, the fluorescence slope in [4] was -0.42 (inactive). For the same molecule, the NADPH fluorescence slope in [5] was -4.8e-05 (inactive). In [6], the slope was 0.00413 (inactive). In addition, the call in assay [7] was inactive.

Regarding `COc1cc(S(=O)(=O)NC2CCCCC2C)ccc1Cl` (stereo not drawn), the cell count in [1] stood at 691. The inhibition in assay [1] is 4.8% (inactive); in [3], -69.9% (inactive); in assay [8], -3.61% (inactive); in assay [9], -3.48% (inactive). Moreover, the inhibition of aggregation in [2] is -2% (inactive). For the same molecule, the nuclei count in assay [2] came to 114%; in assay [3] it was 106%. Further, the fluorescence slope in assay [4] is -0.411 (inactive). For the same molecule, the NADPH fluorescence slope in [5] is 2.4e-05 (inactive). Moreover, in assay [6], the slope was 0.00366 (inactive). Besides, the molecule was called inactive in [7].

Regarding `CCCN1CCN(C(=O)Cn2cccc2C(=O)c2ccccc2)CC1`, the cell count in assay [1] was determined as 568. Also, the inhibition in assay [1] was 5.4% (inactive); in [3], -0.1% (inactive); in assay [8], 7.77% (inactive); in [9], 11.7% (inactive). The inhibition of aggregation in [2] was -4.9% (inactive). Moreover, the nuclei count was 109% in assay [2] and 108% in assay [3]. Besides, the fluorescence slope in assay [4] is -0.405 (inactive). In addition, the NADPH fluorescence slope in [5] was -5.8e-05 (inactive). The slope in assay [6] is 0.00424 (inactive). Moreover, the molecule was classed as inactive in assay [7].

Take `COc1ccccc1NC(=O)CSc1nnc(Cn2nnc(-c3ccccc3)n2)n1-c1ccccc1`: in assay [1], the cell count is 644. In addition, the inhibition is -12.5% (inactive) in assay [1], -50.5% (inactive) in assay [3], 19.9% (inactive) in [8] and 14.5% (inactive) in assay [9]. Besides, the inhibition of aggregation in assay [2] is 5.6% (inactive). Also, the nuclei count in assay [2] stood at 104%; in [3], 119%. For the same molecule, in assay [4], the fluorescence slope was -0.452 (inactive). Moreover, the NADPH fluorescence slope in [5] was -5.2e-05 (inactive). Besides, in assay [6], the slope was 0.00589 (inactive). Further, the molecule was classed as inactive in assay [7].

In the case of `CC(N)C12CC3CC(C1)CC(C(C)N)(C3)C2` (stereo not drawn), the cell count in assay [1] came to 394. In addition, the inhibition in [1] was 3% (inactive); in assay [3] it was -14.3% (inactive); in [8] it was 13.4% (inactive); in assay [9], 13.6% (inactive). Also, the inhibition of aggregation in assay [2] is -16.2% (inactive). In addition, the nuclei count in [2] was determined as 102%; in [3] it was 103%. For the same molecule, the fluorescence slope in assay [4] is -0.38 (inactive). Moreover, the NADPH fluorescence slope in assay [5] was -6.5e-05 (inactive). Moreover, the slope in assay [6] was 0.00438 (inactive). The molecule was called inactive in [7].

Regarding `N#Cc1c(N)oc(-c2cccs2)c1-c1cccs1`, the cell count in [1] came to 508. For the same molecule, the inhibition in assay [1] was 2.6% (inactive); in assay [3], -29.4% (inactive); in assay [8] it was -45.9% (inactive); in assay [9], 50.6% (active). Besides, the inhibition of aggregation in assay [2] is -9.8% (inactive). Moreover, the figures for the nuclei count in [2] and in [3] were 93.1% and 120%, respectively. In assay [4], the fluorescence slope is -0.306 (inactive). For the same molecule, the NADPH fluorescence slope in assay [5] was -3e-05 (inactive). Besides, the slope in assay [6] was 0.00454 (inactive). Further, the molecule was classed as inactive in assay [7].

Consider `COc1cccc(CC(=O)Nn2c(C)nc3ccccc3c2=O)c1`, for which the cell count in assay [1] turned out to be 375. In addition, the inhibition in [1] is 10.5% (inactive); in [3] it was -2% (inactive); in [8], -2.22% (inactive); in assay [9], 98% (active). For the same molecule, the inhibition of aggregation in assay [2] was -8.2% (inactive). In addition, the nuclei count in assay [2] worked out at 102%; in assay [3], 115%. Further, the fluorescence slope in assay [4] was -0.395 (inactive). Further, in assay [5], the NADPH fluorescence slope is -6e-05 (inactive). Moreover, the slope in assay [6] was 0.00573 (inactive). Besides, the molecule was called inactive in [7].

Turning to `CCCc1cc(N2CCCC2)n2nc(C)c(-c3ccccc3)c2n1`, the cell count in [1] is 531. The inhibition in assay [1] was -11% (inactive); in assay [3], -22.9% (inactive); in [8] it was 14% (inactive); in [9] it was -0.253% (inactive). For the same molecule, in assay [2], the inhibition of aggregation is -13.4% (inactive). Moreover, the nuclei count in assay [2] was determined as 112%; in assay [3], 122%. For the same molecule, the fluorescence slope in assay [4] was -0.118 (inactive). The NADPH fluorescence slope in assay [5] was 9.3e-07 (inactive). Further, the slope in assay [6] is 0.00457 (inactive). For the same molecule, the molecule was classed as inactive in assay [7].

For `O=C(c1ccc(S(=O)(=O)N2CCC(c3nc4ccccc4s3)CC2)cc1)N1CCOCC1`, the cell count in assay [1] was 689. Moreover, the inhibition in assay [1] was -2.9% (inactive); in assay [3] it was -80.2% (inactive); in assay [8], -8.58% (inactive); in assay [9] it was 3.6% (inactive). Moreover, the inhibition of aggregation in assay [2] was -25% (inactive). The nuclei count in assay [2] was found to be 109%; in assay [3], 116%. Further, the fluorescence slope in assay [4] was -0.392 (inactive). Further, in assay [5], the NADPH fluorescence slope is -9.6e-07 (inactive). Moreover, the slope in assay [6] was 0.00693 (inactive). In addition, the result in assay [7] was inactive.

Usually inhibition stands for the change of the read-out against control, counted positive when it falls.

These data come from PubChem BioAssay.
